Experiments:
Rattus norvegicus [1] = species: Rattus norvegicus; assay: Effective concentration causing half-maximal [Ca2+] release in rat hepatocytes; assay type: functional; conditions: Hepatocyte
Method in brief: (§1)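 Permeabilized rat hepatocytes loaded with 45Ca2+ to steady state for 5 min at 37 °C in cytosol-like medium (pH 7.0, free Ca2+ 200 nM) with ATP 1.5 mM, creatine phosphate/creatine phosphokinase and FCCP 10 µM. Thapsigargin 1.25 µM added; 30 s later, agonist for 60 s; store 45Ca2+ measured by rapid filtration. Four-parameter logistic fit gave maximal response, EC50, Hill slope. Means ± SEM.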

Rattus norvegicus [2] = species: Rattus norvegicus; assay: The % of actively accumulated [Ca2+] released by a maximally effective concentration of the compound; assay type: functional; method in brief: as §1
[3] = Hill coefficient was determined; assay type: functional; method in brief: as §1
Rattus norvegicus [4] = species: Rattus norvegicus; assay: Potency for [Ca2+] release in rat hepatocytes with respect to compound 2; conditions: Hepatocyte

Row | SMILES | EC50 (Rattus norvegicus [1]) | Max response (Rattus norvegicus [2]) | Hill slope [3] | relative potency (Rattus norvegicus [4])
1 | CN(C)c1ncnc2c1ncn2C1O[C@H](CO)[C@H](O[C@@H]2OC(CO)[C@H](OP(=O)(O)O)C(OP(=O)(O)O)[C@@H]2O)[C@@H]1OP(=O)(O)O (some centres not stated) | 19 nM | 39% | 2.1 | 0.82
2 | O=P(O)(O)OC1[C@@H](OP(=O)(O)O)C(CO)O[C@@H](O[C@@H]2[C@H](OP(=O)(O)O)C(n3cnc4c(NC5CCCCC5)ncnc43)O[C@@H]2CO)[C@H]1O (some centres not stated) | 25 nM | 45% | 2.3 | 0.56
3 | O=P(O)(O)OC1[C@@H](OP(=O)(O)O)C(CO)O[C@@H](O[C@@H]2[C@H](OP(=O)(O)O)C(n3cnc4c(NC5CCCC5)ncnc43)O[C@@H]2CO)[C@H]1O (some centres not stated) | 13 nM | 35% | 2.2 | 0.77
4 | COc1ncnc2c1ncn2C1O[C@H](CO)[C@H](O[C@@H]2OC(CO)[C@H](OP(=O)(O)O)C(OP(=O)(O)O)[C@@H]2O)[C@@H]1OP(=O)(O)O (some centres not stated) | 19 nM | 34% | 3.8 | 0.57
5 | O=P(O)(O)O[C@@H]1[C@H](O)[C@H](O)[C@@H](OP(=O)(O)O)[C@H](OP(=O)(O)O)[C@H]1O [INS(1,4,5)P3] | 185 nM | 35% | 2.3 | 0.08
6 | CNc1nc(OC)nc2c1ncn2C1O[C@H](CO)[C@H](O[C@@H]2OC(CO)[C@H](OP(=O)(O)O)C(OP(=O)(O)O)[C@@H]2O)[C@@H]1OP(=O)(O)O (some centres not stated) | 82 nM | 34% | 8.8 | 0.17
7 | Nc1ncnc2c1ncn2C1O[C@H](CO)[C@H](O[C@@H]2OC(CO)[C@H](OP(=O)(O)O)C(OP(=O)(O)O)[C@@H]2O)[C@@H]1OP(=O)(O)O (some centres not stated) | 14 nM | 35% | 2.4 | 1
8 | CNc1ncnc2c1ncn2C1O[C@H](CO)[C@H](O[C@@H]2OC(CO)[C@H](OP(=O)(O)O)C(OP(=O)(O)O)[C@@H]2O)[C@@H]1OP(=O)(O)O (some centres not stated) | 13 nM | 37% | 2.1 | 0.8
